High-throughput results (PubChem BioAssay)
Most compounds without a hit are left out; they make up all but 2.5% or so of the library.
GalR3 antagonist – GalR3 antagonists in HEK293 cells, primary screen, cell-based, fluorescence readout. AID 651719, 2012. Galanin receptor type 3 (Homo sapiens), O60755. 0.44% of 360,000 active. HEK293 GalR3-CNG cAMP membrane potential fluorescence; galR3 body fused to GalR1 C-terminus. inhibition, % at 3 µM;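 active = inhibition above the screen-wide average plus 3 SD, cut at about 13% in these data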;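 note: forskolin and galanin both at EC90 stimulate the cells; cAMP rise reported by CNG channel membrane potential dye signal; 0% = forskolin plus galanin with DMSO and 100% = forskolin alone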
MsrA act – bovine MsrA enzyme activators, primary screen, biochemical, absorbance, HTS. Methionine sulfoxide reductase A (Bos taurus). purified bovine MsrA, absorbance read-out. activation, % at 10.6 µM. 0.3% of 360,000 active. AID 602163, 2012; in the data active = activation above about 7.5%;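 note: 0% = vehicle and 100% = reference activator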
NR2E3 ag-1 – NR2E3 agonists in two-hybrid cells, primary screen, cell-based, luminescence, CHO-S, Gal4-NCOR/VP16-NR2E3 | Photoreceptor-specific nuclear receptor (Homo sapiens), Q9Y5X4 | luciferase | inhibition of corepressor binding, % at 3.98 µM | 0.35% of 360,000 active;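 active = inhibition above the mean of all tested compounds plus 3 SD, cut at about 70% in these data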;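 note: 0% = DMSO with NR2E3 transfected cells and 100% = cells lacking NR2E3 construct; higher means lower luciferase signal from less NR2E3 corepressor binding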
Target sequence (Q9Y5X4 whole entry, looked up, the tested form may be a part): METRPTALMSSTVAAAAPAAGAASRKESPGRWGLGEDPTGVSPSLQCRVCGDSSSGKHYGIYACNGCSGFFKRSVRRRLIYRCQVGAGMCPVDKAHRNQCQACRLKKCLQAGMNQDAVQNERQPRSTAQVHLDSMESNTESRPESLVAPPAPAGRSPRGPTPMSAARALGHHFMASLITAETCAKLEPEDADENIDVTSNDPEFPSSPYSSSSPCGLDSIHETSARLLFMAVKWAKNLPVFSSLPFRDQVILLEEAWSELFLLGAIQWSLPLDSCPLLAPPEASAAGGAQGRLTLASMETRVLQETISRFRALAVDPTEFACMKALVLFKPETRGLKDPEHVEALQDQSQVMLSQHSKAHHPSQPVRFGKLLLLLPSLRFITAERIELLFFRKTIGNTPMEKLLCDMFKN
MsrA inh – bovine MsrA enzyme inhibitors, primary screen, biochemical, absorbance, HTS. Methionine sulfoxide reductase A (Bos taurus). purified bovine MsrA, absorbance read-out. inhibition, % at 15.5 µM. 0.75% of 360,000 active. AID 651718, 2012; in the data active = inhibition above about 4.5%;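 note: 0% = vehicle wells with enzyme and 100% = reference inhibitor wells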
NR2E3 ag-2 – inhibitors of NR2E3-RetCOR corepressor binding, primary screen, NR2E3 agonist project, biochemical, TR-FRET, GST-NR2E3, biotin-RetCOR; 1536-well; AID 2300, 2010; inhibition of corepressor binding, % at 4.78 µM; 0.12% of 320,000 active;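 active = percent inhibition above the cutoff of mean plus 3 SD of all tested compounds, set per screening campaign, cut at about 20% in these data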;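 note: 0% = DMSO wells and 100% = biotin wells as full block of FRET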
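System: GST-tagged NR2E3 plus biotinylated RetCOR corepressor; Amount: 1.35 nM GST-tagged NR2E3 final; Dosing: single nominal compound dose of 4.8 µM; Schedule: 5 h incubation at 4 °C; Technique: TR-FRET with europium anti-GST and streptavidin-D2, 340 nm excitation; Controls: biotin wells as high control, 0.6% DMSO wells as low control.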
NadD block – inhibitors of S. aureus NadD, primary screen, biochemical, colorimetric, uHTS; purified NadD enzyme, colorimetric absorbance read-out; inhibition, % at 20 µM; AID 602399, 2012; 0.78% of 360,000 active; Nicotinate-nucleotide adenylyltransferase NadD (Staphylococcus aureus N315); in the data active = inhibition above about 26%
NadD inh conf – inhibitors of S. aureus NadD, confirmation, biochemical, colorimetric, single concentration; shares compounds with NadD block; purified S. aureus NadD, colorimetric enzyme assay; 13% of 2,000 active; inhibition, % at 20 µM; AID 624309, 2012; in the data active = inhibition mostly above about 42%, no sharp cut-off; inactive = mostly below about 42%
Active calls of the source: *; . = no result shown; ! = not confirmed by another sample.

SMILES	GalR3 antagonist	MsrA act	NR2E3 ag-1	MsrA inh	NR2E3 ag-2	NadD block	NadD inh conf
CC(=O)Nc1cccc(NC(=O)NC2CC(=O)N(c3ccc4c(c3)OCCO4)C2)c1 (stereo not given)	-4.8	2.5	-17.0	-0.6	.	-1.8	.
O=C(CCCCn1c(=S)[nH]c2ccsc2c1=O)NCc1ccc2c(c1)OCO2	-4.3	3.4	18.3	2.1	0.9	29.9*	35.4
O=c1c2ccccc2c(/C=N/c2nnc(Cc3ccccc3)s2)c(O)n1-c1ccc(Cl)cn1	-3.6	-8.8	-1.7	1.2	-0.7	47.8*	-2.8
O=C(NCc1ccncc1)[C@@H]1CCCN1C(=O)[C@H]1CCCN1	-0.3	-1.7	8.0	-0.4	.	-4.3	.
O=C(N/N=C/c1ccc(Cl)cc1Cl)c1cccc(N2CCCC2=O)c1	-8.2	-3.1	-1.1	-0.2	0.7	-4.9	.
Oc1ccc(C[C@H]2CNC(=S)N2CC2CCCN2C[C@H](Cc2ccc(O)cc2)N2C[C@H](Cc3ccc(O)cc3)N(CC3CCCCC3)C2=S)cc1 (stereo not given in full)	-6.6	-7.3	-20.8	1.0	.	47.9*	47.2
CC1CCCN(C(=O)CNC(=O)c2sc3ccccc3c2Cl)C1 (stereo not given)	-5.3	-2.7	-140.3	-0.4	.	-4.8	.
Cn1c(C(=O)Nc2ccc3c(c2)OCCO3)cc2sccc21	-7.8	-7.8	-98.2	1.0	-2.0	-6.7	.
CCOC(=O)CSc1nnc(CNc2ccc(Cl)cc2)n1Cc1ccccc1	-0.6	-1.4	17.6	-0.5	-3.2	5.9	.
OCCCn1c(C2CCCN2c2nc(-c3ccc(F)cc3)cs2)nc2cc(Cl)c(N3CCCCC3)cc21 (stereo not given)	-2.1	-0.3	22.8	0.9	-0.6	32.6*	5.1
Cc1ccccc1C1C(C#N)=C2N=C(N)c3c(sc4c3CCCCC4)N2C2=C1C(=O)CCC2 (stereo not given)	.	-2.0	-8.3	.	-1.4	42.9*	39.9
O=C1CC(=C2c3ccccc3-c3ccccc32)C(=O)N1CCCCN1CCN(c2ccccc2)CC1	.	-0.4	-11.8	.	-1.9	47.6*	30.4
Cc1ccc(S(=O)(=O)Nc2ccc(F)cc2)cc1C(=O)N1CCOCC1	-5.3	-2.3	7.5	1.8	.	-1.8	.
O=[N+]([O-])c1ccc(C=NN2CCNC2=S)o1	-3.8	3.4	-10.8	0.3	.	-1.3	.
COc1ccc(C(=O)/C=C/c2ccc(OCc3ccccc3)cc2)cc1CSCC(=O)O	-0.5	-7.6	-13.4	3.7	.	26.0*	26.8
COc1ccc(/C=N/NC(=O)c2ccn[nH]2)cc1COc1ccc([N+](=O)[O-])c(C)c1	3.6	-0.8	-17.7	1.8	-1.2	30.9*	21.7
CCCn1c(C(C)Nc2nc(-c3ccc(C)cc3)cs2)nc2cc(Cl)c(Cl)cc21 (stereo not given)	1.6	-1.9	-7.2	0.4	-2.7	16.6	.
O=C(NCCS(=O)(=O)N1CCN(c2ccccc2)CC1)c1ccc(Br)o1	-0.8	-1.6	31.5	-0.9	2.2	6.3	.
NS(=O)(=O)c1ccc(NC(=O)/C=C/c2cn(-c3ccccc3)nc2-c2cccc(Cl)c2)cc1	-7.5	-3.5	-4.3	3.7	5.1	41.3*	34.2
CCOc1ccc2[nH]cc(-c3csc(N)n3)c2c1	-4.9	-2.6	-24.3	0.6	.	8.3	.
Cc1cc2nc(/N=C(\N)NC(=O)N3c4ccccc4Sc4ccccc43)nc(C)c2cc1C	4.1	-2.9	-33.0	0.0	-4.2	26.7*!	7.5
